An excerpt weighted towards active compounds, which were near 0.6% of everything screened.
LANA DNA inh: blocks KSHV LANA C-terminal domain binding to DNA; inhibition, % at 9 µM; AID 504423; hit rate 0.078% among 340,000; MBP-C-LANA/FAM-LBS DNA binding, fluorescence polarization;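 active means highest replicate inhibition at or above 60% at 9 µM, even if other replicates fall short; inactive means all replicates below 60% inhibition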
DDE Tn6 FP inh: DD(E)-Tn6 binding inhibition, primary FP screen. P02675. Fibrin DD(E) TRITC-Tn6 fluorescence polarization displacement. inhibition, % at 8.3 µM. hit rate 0.21% among 370,000;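 active means inhibition above a per-campaign cutoff: mean of compounds within control limits plus 3 SD, cut at about 15% in these data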
Rtt109 HAT inh: inhibitors of Candida albicans Rtt109/Vps75 histone acetyltransferase; purified Rtt109/Vps75, ThioGlo CoA-SH fluorescence, 4 h; hit rate 0.16% among 330,000; Q5AAJ8; AID 540336; inhibition, % at 34.9 µM;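 active means inhibition of at least 50% in every replicate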
Keap1 Nrf2 FP: Keap1-Nrf2 (human) interaction inhibition. Keap1 Kelch-Nrf2 peptide fluorescence polarization, 1536-well. AID 504523. hit rate 0.15% among 340,000. inhibition, % at 9.4 µM. Q14145; in the data active means inhibition above about 12%;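 further: human Keap1 Kelch domain with fluorescein labeled Nrf2 9mer peptide probe; higher means more block of Keap1 binding to Nrf2 peptide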
Target sequence (Q14145 whole entry, looked up, the tested form may be a part): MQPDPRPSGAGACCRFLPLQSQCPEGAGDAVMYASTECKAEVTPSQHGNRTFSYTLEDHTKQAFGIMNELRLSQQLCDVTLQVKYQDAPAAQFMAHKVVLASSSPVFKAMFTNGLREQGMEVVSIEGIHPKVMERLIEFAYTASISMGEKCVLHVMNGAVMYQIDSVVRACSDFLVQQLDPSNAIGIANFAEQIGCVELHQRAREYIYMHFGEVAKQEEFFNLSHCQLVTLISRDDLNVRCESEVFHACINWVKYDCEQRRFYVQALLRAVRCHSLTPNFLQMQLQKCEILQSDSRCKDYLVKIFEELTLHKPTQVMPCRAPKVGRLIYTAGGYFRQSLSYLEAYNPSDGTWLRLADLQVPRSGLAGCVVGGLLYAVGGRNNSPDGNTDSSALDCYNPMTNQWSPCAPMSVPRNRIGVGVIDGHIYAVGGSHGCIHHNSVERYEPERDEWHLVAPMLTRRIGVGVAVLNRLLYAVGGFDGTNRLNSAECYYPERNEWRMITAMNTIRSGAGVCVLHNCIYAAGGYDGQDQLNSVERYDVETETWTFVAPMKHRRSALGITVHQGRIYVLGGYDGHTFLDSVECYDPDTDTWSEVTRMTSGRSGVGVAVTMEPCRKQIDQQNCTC
DDE Tn7 FP inh: disrupts Tn7 cyclic peptide binding to fibrin D-Dimer-E complex. P02675. FP displacement of FITC-Tn7 peptide from fibrin DD(E); 0% = median of compound wells per plate. inhibition, % at 8.3 µM. hit rate 0.13% among 370,000;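 active means inhibition above the mean of compounds falling within the control limits plus 3 SD of them, cut at about 14% in these data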
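assay system = human clot-derived fibrin DD(E) complex | quantity = Fibrin-DD(E) at 2 µM final | timing = 10 min preincubation, 3 h with tracer, room temperature | signal = fluorescence polarization | measure = percent inhibition | benchmarks = high control wells with 10 µM unlabelled Aha-Tn7 peptide (full inhibition) | replicates = singlicate testing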
Hits are given with their value; - = inactive; . = no result given.

SMILES | LANA DNA inh | DDE Tn6 FP inh | Rtt109 HAT inh | Keap1 Nrf2 FP | DDE Tn7 FP inh
Cc1ccc(NC(=O)Cn2sc3nc(C)cc(C)c3c2=O)c(Cl)c1 | - | - | 154 | - | -
O=S(=O)(O)c1cccc2cccc(Nc3ccccc3)c12 | 96 | - | - | - | -
CC(=O)/C(=N/Nc1ccccc1)Sc1nnc(C(O)c2ccccc2)n1-c1ccccc1 (stereo unspecified) | - | - | 57 | - | -
CCc1ccc(C=NN2CCN(Cc3ccc(C)cc3C)CC2)cc1 | . | - | . | . | -
CN(Cc1ccccc1F)C(=O)Cn1c(-c2cncs2)nc2ccccc21 | . | - | . | . | -
CCCCN(C)C(=O)c1cn(C(C)c2ccccc2)nn1 (stereo unspecified) | . | - | . | . | -
CCOc1cc(C=NN2CCN(Cc3ccc(C)cc3)CC2)ccc1O | . | - | . | . | -
CCn1c(SCC(=O)NN=Cc2cc(OC)ccc2OC)nnc1-c1ccc(OC)cc1 | . | - | . | . | -
Cc1ccc(C(=O)N2CCC(Oc3cccnc3)CC2)c(C)c1 | . | - | . | . | -
Cc1ccccc1N1C(S)=C(C#N)C(=O)NC12CCCCC2 | - | - | 86 | - | -
O=C(O)c1ccc(-c2ccc(/C=N/Nc3ccc([N+](=O)[O-])cc3)o2)cc1 | - | - | 50 | - | -
COC(C(=O)Nc1ccnn1C1CCN(Cc2ccc(C)o2)CC1)c1ccccc1 (stereo unspecified) | - | - | - | - | -
COc1ccc(-c2c(C)nn3c(C)cc(C)nc23)cc1 | - | - | 58 | - | -
O=c1c2ccccc2nc(-c2ccccc2)n1O | - | 15.8 | - | - | -
Cc1cc(C)nc(Sc2nc(Cl)nc(N(c3ccccc3)c3ccccc3)n2)n1 | - | - | 79 | - | -
CN1CCCN(S(=O)(=O)c2ccc3c(c2)CCC(=O)N3)CC1 | . | - | . | . | -
COc1ccc(CC(=O)Cc2ccc(OC)c(OC)c2)cc1OC | . | - | . | . | 14
O=C(CCN1CCC(c2ccccc2)C1)c1ccccc1 (stereo unspecified) | - | . | - | - | .
O=C(O)c1ccccc1-c1ccc(/C=c2\sc3nc4cc(Br)cnc4n3c2=O)o1 | 74 | . | - | - | .
Cc1c[nH]c2cccc(-c3ccc(Cl)cc3Cl)c12 | . | - | . | . | -
NC(N)=N/N=C/c1ccc(OCc2ccccc2)c(OCc2ccccc2)c1 | - | - | 79 | - | -
COc1ccc(-c2nc3ccccc3c(=O)n2O)cc1 | - | - | - | - | -
O=C(COC(=O)c1n[nH]c2ccccc12)Nc1ccccc1 | - | - | - | - | -
Cc1cc(Cl)c(S(=O)(=O)N2CCCC2)cc1OCC(N)=O | - | - | 50 | - | -
CC(=O)Nc1ccc(C(=O)N2CC(=O)NC(=O)C2)cc1 | - | - | 63 | - | -
SMILES | LANA DNA inh | DDE Tn6 FP inh | Rtt109 HAT inh | Keap1 Nrf2 FP | DDE Tn7 FP inh
CCOC(=O)C1=C(C)Nc2ccccc2N/C1=N\S(=O)(=O)c1ccc(Cl)cc1 | - | - | - | - | -
c1ccc(Nc2cccc3c(Nc4ccccc4)cccc23)cc1 | - | - | - | - | -
O=C(O)c1cccc(-n2sc3ccccc3c2=O)c1 | - | - | 178 | - | -
COCC(=O)N[C@H]1C[C@@H]2O[C@@H](CO)CC[C@@H]2O[C@@H]1CCc1ccc(-c2ccccc2)cc1 | . | - | . | . | -
Cc1ccccc1-n1sc2cc(F)ccc2c1=O | - | - | 102 | - | -
CCCCCCCCN1C(=O)[C@@H](CC(=O)NCc2cccc3ccccc23)C[C@@]2(C(=O)OC)C1=C[C@H](C(C)C)O[C@@H]2C1CC1 | . | - | . | . | -
CCOC(=O)CNc1ccc2c(c1)OCO2 | - | - | - | 22 | -
CC(C)C[C@H]1COc2cc(Br)ccc2S(=O)(=O)N1Cc1cn(Cc2ccc(Cl)cc2)nn1 | . | - | . | . | -
COc1cc(C(=O)CCN2CCC(c3ccccc3)C2)cc(OC)c1OC (stereo unspecified) | - | - | 95 | - | -
Cn1ccnc1CC(O)(c1ccccc1)c1ccccc1 | - | - | - | - | -
CC1CCC2(CC1)NC(=S)N(c1ccccc1)N2 (stereo unspecified) | - | - | 95 | - | -
CCOc1cccc(CNc2ccc(O)cc2)c1OCc1ccc(Cl)cc1Cl | - | 28 | - | - | -
CCCCCCOc1ccc(N2C(=O)CC(N3CCN(C(=O)c4ccco4)CC3)C2=O)cc1 (stereo unspecified) | - | - | - | - | -
CCCCCC(=O)Nc1cc(S(=O)(=O)O)cc2cc(S(=O)(=O)O)cc(O)c12 | 114 | - | - | - | -
Clc1ccccc1C1=CC(c2ccco2)n2ncnc2N1 (stereo unspecified) | - | - | - | - | -
O=C(C1CCCN1S(=O)(=O)c1ccc(Br)s1)N1CCc2ccccc2C1 (stereo unspecified) | . | - | . | . | -
CN1CCN(S(=O)(=O)c2cccc(C(=O)N(Cc3ccccc3)c3ccccc3)c2)CC1 | - | - | 56 | - | -
COc1ccc(CNC(=O)CC2C[C@H](C(=O)N3CCOCC3)[C@@]3(C)c4[nH]c5ccccc5c4CCN3C2=O)cc1OC (stereo partly specified) | - | - | - | - | -
CC(C)c1nc(C#N)c(NCCCn2ccnc2)o1 | - | - | - | - | -
CCCC[C@H]1C2CC(OC(=O)Nc3cccc(F)c3)C(C2)[C@H]2CCCCN21 (stereo partly specified) | . | - | . | . | -
CCCOc1ccc(N2C(=O)CC(N3CCN(C(=O)c4ccco4)CC3)C2=O)cc1 (stereo unspecified) | - | 17 | - | - | -
Oc1ccc(C[C@H]2CNC(=S)N2CC2CCCN2C[C@H](Cc2ccc(O)cc2)N2C[C@H](Cc3ccc(O)cc3)N(CC3CCCCC3)C2=S)cc1 (stereo partly specified) | - | 25.9 | - | - | -
CCOC(=O)C1CCN(c2nc(N)c3c(N)nc(SCC(=O)O)cc3c2C#N)CC1 | - | - | 68 | - | -
O=C(CSc1nnc(-c2cnccn2)n1-c1ccccc1)Nc1ccc2cn[nH]c2c1 | . | - | . | . | -
C=CCOC(=O)C1=C[C@@H](c2csc3ccccc23)C[C@@H](OCc2ccc(CO)cc2)O1 | - | - | - | - | -
SMILES | LANA DNA inh | DDE Tn6 FP inh | Rtt109 HAT inh | Keap1 Nrf2 FP | DDE Tn7 FP inh
O=c1c2cc(F)ccc2sn1-c1ccccc1 | - | - | 132 | - | -
O=C(Nc1ccc(F)cc1)OCCN1C(=O)CCC12CCC(c1ccccc1)CC2 (stereo unspecified) | . | - | . | . | -
O=C1COc2ccc(C(=O)c3ccccc3C(=O)NCc3ccco3)cc2N1 | - | - | 72 | - | -
CC(=O)c1cc(-c2csc(C=O)c2)c(=O)n2c1CCC2 | . | - | . | . | -
COC(=O)C1CN(Cc2ccccc2)CCS(=O)(=O)N1Cc1ccccc1F (stereo unspecified) | . | - | . | . | -
COc1ccc(CNC(=O)C2CCCN(S(=O)(=O)c3c(C)n[nH]c3C)C2)cc1 (stereo unspecified) | - | - | 67 | - | -
